# Shown are actives, neighbours in structure and some others; about 2.9% of the full set was active somewhere.
# SIAE primary – human SIAE inhibitors, primary screen, biochemical, fluorescence polarization, FP-Rh probe, 1536-well HTS; Sialate O-acetylesterase (Homo sapiens), Q9HAT2; SIAE FP-Rh probe binding; inhibition, % at 9.66 µM; 0.69% of 370,000 active; AID 1053197, 2014;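 active means inhibition above a cutoff: mean of compounds within the control limits plus 3 SD of those, cut at about 17% in these data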;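 further: 0% = plate median of compound wells and 100% = probe without SIAE protein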
# ABHD4 inh – ABHD4 inhibitors, primary screen, biochemical, fluorescence polarization, mouse. 0.54% of 370,000 active. (Lyso)-N-acylphosphatidylethanolamine lipase (Mus musculus), Q8VD66. AID 720543, 2013. inhibition, % at 8.92 µM. purified mABHD4, FP-Rh probe fluorescence polarization;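 active means inhibition exceeding the mean over every tested compound plus 3 SD, cut at about 30% in these data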;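 further: 0% = plate median of compound wells and 100% = S159A mutant with DMSO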
#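 Assay system: mouse ABHD4 enzyme, wild type / Also added: fluorescent activity-based probe FP-Rh / Doses: single nominal dose of 8.92 µM, 0.89% DMSO final / Timing: 45 min compound pre-incubation plus 60 min probe step, 25 °C / Signal: FP readout, ex 525 nm / em 598 nm / Control set: S159A mutant/DMSO as 100%, compound-well median as 0%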
# PRMT1 FP inh – PRMT1 methyltransferase inhibitors, primary screen, biochemical, fluorescence polarization; AID 652257, 2013; recombinant PRMT1, activity-based probe fluorescence polarization; Protein arginine N-methyltransferase 1 (Homo sapiens), Q99873; 1.3% of 370,000 active; inhibition, % at 2.79 µM;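 active means inhibition above about 21% made by adding two undisclosed values, limit read from the data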
# HTRA1 inhibitor – HTRA1 serine protease inhibitors, primary screen, biochemical, fluorescence polarization, HTS. Q92743. recombinant HTRA1, FP-rhodamine activity-based probe. inhibition, % at 5.96 µM. 0.5% of 340,000 active. AID 504803, 2011; in the data active means inhibition above about 36%;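 further: 0% = enzyme with DMSO and 100% = wells lacking enzyme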
# ATG4B inhibitor – ATG4B protease inhibitors, primary screen, biochemical, fluorescence, uHTS; Cysteine protease ATG4B (Homo sapiens), Q9Y4P1; ATG4B cleavage of LC3-PLA2, NBD-HPC fluorescence, 1 h; inhibition, % at 8.33 µM; 0.51% of 340,000 active; in the data active means inhibition above about 40%
# Target sequence (Q9Y4P1 whole entry, looked up): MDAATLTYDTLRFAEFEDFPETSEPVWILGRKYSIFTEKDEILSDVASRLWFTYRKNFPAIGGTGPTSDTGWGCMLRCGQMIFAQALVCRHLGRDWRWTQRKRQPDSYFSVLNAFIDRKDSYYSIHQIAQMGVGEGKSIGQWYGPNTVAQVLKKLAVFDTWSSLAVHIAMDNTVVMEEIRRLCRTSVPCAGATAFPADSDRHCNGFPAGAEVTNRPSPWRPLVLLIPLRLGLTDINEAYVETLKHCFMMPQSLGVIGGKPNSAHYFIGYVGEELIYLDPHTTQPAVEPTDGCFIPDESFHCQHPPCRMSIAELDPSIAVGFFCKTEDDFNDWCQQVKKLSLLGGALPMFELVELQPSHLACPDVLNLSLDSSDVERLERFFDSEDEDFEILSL
# TCR-CD3 inh – inhibitors of human TCR-CD3 interaction, primary screen, biochemical, fluorescence, TAMRA-labeled TCR probe; T-cell receptor (TCR); inhibition, % at 9.4 µM; 0.37% of 360,000 active; in the data active means inhibition above about 19%;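 further: recombinant mutant TCR 2C K166C tagged with TAMRA read by polarization; 0% = receptor in buffer alone and 100% = receptor with positive control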
# PRMT1 inh conf – PRMT1 methyltransferase inhibitors, confirmation, biochemical, fluorescence polarization, triplicate; shares compounds with PRMT1 FP inh; recombinant His-PRMT1, activity-based probe fluorescence polarization; inhibition, % at 2.79 µM; 42% of 3,300 active; AID 687036, 2013;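 active means mean inhibition across replicates above the hit cutoff derived for the earlier primary screen, cut at about 22% in these data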
# ABHD4 confirm – ABHD4 inhibitors, retest, confirmation, biochemical, fluorescence polarization, mouse. purified mABHD4, FP-Rh probe fluorescence polarization. shares compounds with ABHD4 inh. 55% of 1,800 active. inhibition, % at 8.92 µM;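 active means mean inhibition across replicates above the hit cutoff set in the primary screen, cut at about 30% in these data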;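 further: 0% = wild-type ABHD4 with DMSO and 100% = catalytically dead S159A mutant with DMSO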
# SIAE confirm – human SIAE inhibitors, retest, confirmation, biochemical, fluorescence polarization, FP-Rh probe, triplicate. inhibition, % at 9.66 µM. SIAE FP-Rh activity-based probe. shares compounds with SIAE primary. AID 1117263, 2014. 13% of 2,300 active;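 active means mean inhibition of the replicates above the hit cutoff set in the primary screen, cut at about 17% in these data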;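 further: 0% = SIAE with DMSO and probe and 100% = probe without SIAE; inhibitors lower polarization as more probe stays unbound to SIAE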
# Active calls of the source: *; x = no result shown.
SMILES,SIAE primary,ABHD4 inh,PRMT1 FP inh,HTRA1 inhibitor,ATG4B inhibitor,TCR-CD3 inh,PRMT1 inh conf,SIAE confirm,others
Cc1cc(C)n2c(Nc3ccc4c(c3)OCCO4)c(-c3ccc(C)o3)nc2n1,17*,17,31*,3,-6,9,3,4,
COc1ccc(-n2c(COc3ccc(Cl)cc3)nnc2SCC(=O)c2ccc(-c3ccccc3)cc2)cc1,-5,-5,-10,x,x,x,x,x,
O=C(NCc1ccc(Cl)c(Cl)c1)O[C@H]1CC[C@@]23CCCN2C(=O)CCC[C@H]3C1,1,3,3,x,x,x,x,x,
O=C(NCc1cccc(Cl)c1)c1cc(COc2ccc3ncccc3c2)on1,-13,-7,0,-41,19,9,x,x,
O=C(Nc1ccc(F)cc1F)C1CCCN1S(=O)(=O)c1cccnc1 (configuration not stated),-1,1,4,x,x,x,x,x,
Cc1ccc([C@@H]2C3COCC=C3C(C#N)=C(N)C2(C#N)C#N)o1 (some centres not stated),18*,27,28*,25,1,17,6,3,
CCCCNc1ccc2c3c(cccc13)C(=O)N(CCCC)C2=O,19*,52*,155*,19,-14,4,133*,18*,ABHD4 confirm=68*
Cc1nc2ccc(S(=O)(=O)NCC(=O)NCc3ccccc3C)cc2s1,3,3,1,x,x,x,x,x,
CCNC(=O)CCc1nc(-c2ccc(C(C)C)cc2)no1,2,-8,3,x,x,x,x,x,
COc1cccc(CNC(=O)C2C3C=CC4(CN(Cc5ccccc5)C(=O)C24)O3)c1OC (configuration not stated),0,1,-1,x,x,x,x,x,
COc1ccc(S[C@]2(C(=O)N3CCN(C(C)=O)CC3)CC(=O)N(C(=O)c3ccccc3)[C@@H]2c2ccc(OC)cc2)cc1,18*,-3,83*,x,x,x,82*,-1,
CCCCCCOc1ccc(N2C(=O)CC(N3CCC(C(=O)OCC)CC3)C2=O)cc1 (configuration not stated),0,4,9,-4,3,-9,x,x,
COC(=O)[C@]12C[C@H](CC(=O)N3CCN(C(=O)c4ccco4)CC3)C(=O)N(Cc3ccc4c(c3)OCO4)C1=C[C@H](C(C)C)O[C@@H]2C1CC1,-3,1,8,x,x,x,x,x,
C=CCn1c(O)c(C2=c3ccccc3=NC2=O)c2ccccc21,28*,38*,42*,3,5,3,45*,9,ABHD4 confirm=44*
CC(=O)Nc1ccc(C(=O)/C=C/c2ccco2)cc1,4,-5,36*,11,10,-5,27*,x,
COCCn1c(SCCN2CCOCC2)nc2c1c(=O)[nH]c(=O)n2C,3,12,38*,7,-7,5,40*,x,
Cc1ccc(-n2c(-c3ccccc3)c[nH]c2=S)cc1,11,5,17,5,7,6,x,x,
COc1ccc2c(c1)CCC1=C2NC(=S)NC1c1ccc(N(C)C)cc1 (configuration not stated),7,15,17,4,13,1,x,x,
CCn1c(-c2ccccc2)c[nH]c1=S,4,7,1,-2,-7,7,x,x,
COc1ccc2c(c1OC)C(=O)N1c3ccccc3N=C(c3ccc([N+](=O)[O-])cc3)CC21 (configuration not stated),21*,3,32*,-1,4,3,7,2,
CCC(=O)N(c1ccccc1)C1CCN(C(=O)C(Cc2ccccc2)NC(C)=O)CC1 (configuration not stated),3,0,2,x,x,x,x,x,
CCCCOc1ccc(C(=O)NC2CCCCN(CCC)C2=O)cc1 (configuration not stated),2,2,-1,x,x,6,x,x,
CCCCCCn1c(=O)[nH]c2nc3cc(N)ccc3nc2c1=O,18*,50*,124*,x,-36,16,104*,12,ABHD4 confirm=40*
COc1cccc(C(=O)N[C@H](C(=O)N2CCC[C@H]2C(=O)NCCc2ccccc2Cl)C2CCCCC2)c1,-5,-2,3,x,x,2,x,x,
O=C(O)CCSC1CC(=O)N(c2ccccc2)C1=O (configuration not stated),1,1,5,-2,0,5,x,x,
SMILES,SIAE primary,ABHD4 inh,PRMT1 FP inh,HTRA1 inhibitor,ATG4B inhibitor,TCR-CD3 inh,PRMT1 inh conf,SIAE confirm,others
c1cc(SSc2ccncc2)ccn1,7,7,87*,3,-2,3,83*,x,
C=CCN1[C@H](Cc2ccccc2)COc2cccc(N3CCCC3)c2S1(=O)=O,8,-3,-2,x,x,x,x,x,
COC(=O)C1=C(C)N(Cc2ccc(C)cc2)C(=O)/C1=C\c1ccc(O)c(OC)c1,5,33*,27*,1,-1,10,5,x,ABHD4 confirm=47*
NS(=O)(=O)c1ccc(NC(=O)COC(=O)CCCN2C(=O)c3cccc4cccc(c34)C2=O)cc1,-10,-10,-1,-5,-34,5,x,x,
Cc1sc2nc(SCC(=O)Nc3cccc(S(N)(=O)=O)c3)[nH]c(=O)c2c1C,9,0,27*,-2,-13,1,1,x,
CCCN1C(=O)c2cccc3c(N4CCCCC4)ccc(c23)C1=O,20*,11,84*,-4,-11,-8,51*,7,
Cc1cccc(C=Nc2ccc3c4c(cccc24)CC3)c1O,21*,34*,36*,11,5,1,4,7,ABHD4 confirm=11
O=c1c2c([N+](=O)[O-])cc([N+](=O)[O-])cc2sn1Cc1ccccc1,25*,32*,96*,9,0,0,97*,20*,ABHD4 confirm=26

# Screening data: PubChem, several laboratories
